Screens deposited in PubChem BioAssay by several laboratories.
PLK1 inh: inhibitors of human PLK1 kinase; P53350; recombinant PLK1 kinase, TR-FRET peptide phosphorylation; inhibition, % at 10 µM; actives 0.53% (n = 97,000); AID 619;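 active means inhibition of 50% or more in the single-concentration screen; inactive means inhibition below 50%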
Rev-RRE block: HIV Rev-RRE protein-RNA interaction inhibition; P05866; Rev peptide-RRE RNA binding, FRET; inhibition, % at 8 µM; actives 0.79% (n = 97,000); AID 704;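 active means inhibition above the screen-wide mean plus 3 SD, cut at about 35% in these data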
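Assay system: Labelled RRE RNA duplex and labelled Rev peptide | Times: 5 min preincubation and 15 min binding, 25 °C | Detection: FRET, ex 480 nm, em 540 and 671 nm | Evaluation: % inhibition of FRET ratio versus controls | Benchmarks: DMSO wells as 0% and neomycin B wells as 100% inhibition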
Plk1 PBD FP: Plk1 (human) PBD binding inhibition; inhibition, %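 (tested at about 20 µM)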; AID 693; actives 0.13% (n = 97,000); P53350; Plk1 PBD phosphopeptide binding, fluorescence polarization; in the data active means inhibition above about 34%, passing the limit was not always enough
FAK blocker: blocks human focal adhesion kinase activity. inhibition, %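 (tested at 7 µM)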. Q05397. biochemical FAK kinase activity assay. actives 0.84% (n = 97,000); in the data active means inhibition above about 19%
Target sequence (Q05397 whole entry, looked up): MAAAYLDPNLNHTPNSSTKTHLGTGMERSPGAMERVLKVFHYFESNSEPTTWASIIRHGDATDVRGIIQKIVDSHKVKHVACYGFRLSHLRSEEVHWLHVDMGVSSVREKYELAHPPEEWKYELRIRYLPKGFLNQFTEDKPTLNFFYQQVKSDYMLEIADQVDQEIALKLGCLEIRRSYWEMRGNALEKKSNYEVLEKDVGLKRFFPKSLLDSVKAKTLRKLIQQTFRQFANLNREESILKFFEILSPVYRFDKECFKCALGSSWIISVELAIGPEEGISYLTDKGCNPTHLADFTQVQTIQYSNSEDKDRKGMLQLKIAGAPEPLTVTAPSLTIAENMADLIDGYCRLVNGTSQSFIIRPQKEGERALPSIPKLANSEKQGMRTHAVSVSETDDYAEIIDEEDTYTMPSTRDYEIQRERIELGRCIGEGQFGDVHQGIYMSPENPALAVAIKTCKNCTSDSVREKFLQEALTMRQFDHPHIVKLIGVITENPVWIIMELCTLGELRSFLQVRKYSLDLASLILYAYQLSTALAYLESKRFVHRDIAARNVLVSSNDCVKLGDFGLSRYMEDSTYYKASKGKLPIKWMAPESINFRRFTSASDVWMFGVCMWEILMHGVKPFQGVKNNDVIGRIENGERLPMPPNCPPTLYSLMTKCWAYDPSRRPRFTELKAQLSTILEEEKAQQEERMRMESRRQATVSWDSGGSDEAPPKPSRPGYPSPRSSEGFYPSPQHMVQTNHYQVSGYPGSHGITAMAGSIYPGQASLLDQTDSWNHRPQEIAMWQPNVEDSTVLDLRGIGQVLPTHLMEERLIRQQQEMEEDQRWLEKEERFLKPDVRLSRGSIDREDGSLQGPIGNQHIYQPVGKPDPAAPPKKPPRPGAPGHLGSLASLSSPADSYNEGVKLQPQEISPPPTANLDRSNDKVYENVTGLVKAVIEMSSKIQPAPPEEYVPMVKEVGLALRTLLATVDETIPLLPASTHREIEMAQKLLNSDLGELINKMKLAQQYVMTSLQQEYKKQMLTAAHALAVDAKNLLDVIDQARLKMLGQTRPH
Pyk2 oligo antag: Pyk2 (human) oligomerization antagonism | Q293 cells, Pyk2 FERM NanoBiT luminescence; stronger effect = lower value | z-score (the deposit names both 25 µM and 10 µM) | actives 0.83% (n = 99,000) | AID 1347419;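 active means Z-score of -3 or lower, scaled per plate to the spread of control and sample wells; inactive means z-score above -3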;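 further: negative z-score means lost luminescence so less FERM oligomerization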
Cav3 T inh: inhibitors of human Cav3.2 T-type calcium channel; O95180; Cav3.2-expressing cells, Fluo-4 calcium fluorescence FDSS; stronger effect = lower value; B-score at 10 µM; actives 4% (n = 100,000); AID 449739;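 active means single-dose well whose peak fluorescence ratio is a statistical outlier from its plate by either plate-standardised score or position-corrected B-score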
A number is an active result; n = inactive; x = no result shown; [ ] = dose if it differs, or a comment. Shown are actives, neighbours in structure and some others; about 5.8% of the full set was active somewhere.

SMILES	PLK1 inh	Rev-RRE block	Plk1 PBD FP	FAK blocker	Pyk2 oligo antag	Cav3 T inh
COC(=O)c1ccc(C(c2c(N)n(CC(C)C)c(=O)[nH]c2=O)N2CCN(c3ccccc3)CC2)cc1 (stereo unspecified)	n	n	n	n	n	-5.9
FC(F)Oc1ccc(/C=N/c2c(-c3ccc(OC(F)F)cc3)nc3n2CCS3)cc1	n	n	n	n	n	n
Cc1cccc(OCC(=O)NNc2c3ccccc3nc3ccccc23)c1	n	n	n	n	n	n
O=C(CSc1nccn1-c1ncc(C(F)(F)F)cc1Cl)c1ccc(Cl)cc1	n	n	n	n	n	-2.53
CCOc1cc(N(CC)CC)ccc1/C=C(/C#N)c1nc2ccccc2[nH]1	n	132[fluorescence artefact?]	n	n	-3.1	x
CCCNC(=O)CN(CCc1ccccc1)S(C)(=O)=O	n	n	n	n	n	n
Cc1ccc(C(=O)C(OC(=O)CN2C(=O)c3ccccc3C2=O)c2ccccc2)cc1 (stereo unspecified)	n	n	n	n	n	-5.93
Cn1c(=O)c(NCCc2ccccc2)c2c3c(cccc31)C(=O)c1ccccc1-2	n	140[fluorescence artefact?]	n	n	n	-11
CCOC(=O)CC(=O)CSc1nc2ccc(C)cc2cc1C#N	n	94[fluorescence artefact?]	n	n	n	n
COc1cc(NC(=O)CCCC(=O)OCC(F)(F)C(F)F)nc(OC)n1	n	n	n	n	n	n
Cc1noc(C)c1COC(=O)c1cc(C)n(-c2ccccc2)c1C	n	n	n	n	-3.11	-4.94
O=C(c1ccco1)N1CCN(C(=O)c2ccccc2Oc2ccccc2)CC1	n	n	n	n	n	-5
COc1ccc(NC(=O)c2cn(-c3ccccc3)nc2-c2cc3ccccc3o2)cc1	n	n	n	n	-4.5	n
Cn1c(SCc2ccccc2Cl)nc(C(F)(F)F)cc1=O	n	n	n	n	n	n
Cc1ccc(C(=O)OCc2ccc3c(c2)OCO3)cc1S(=O)(=O)N1CCCCC1	n	n	n	n	n	-4.09
Cc1ccc(C)c2[nH]c(=O)c(CN(Cc3ccco3)C(=O)Nc3ccccc3)cc12	n	n	n	n	n	-6
O=C(COc1ccc2ccccc2c1CN1CCOCC1)N1CCc2ccccc21	n	n	n	n	n	n
O=C(COc1ccccc1Cl)NCc1ccncc1	x	x	x	x	n	n
Cc1cc(N2CCC(C(=O)Nc3ccc(F)cc3)CC2)nc(-c2ccccc2)n1	n	n	n	n	n	-6.89
O=C(CN1CCN(Cc2ccccc2F)C1=O)NCCc1ccc(Cl)cc1	n	n	n	n	x	n
COc1ccc(CNCC(O)(c2ccc(Cl)cc2)c2ccc(Cl)cc2)cc1OC	n	63	n	n	n	n
CN1CCc2c(sc(/N=C/c3cccs3)c2C(N)=O)C1	n	80.8	n	n	n	n
C=CCNC(=S)NCC=C	x	x	x	x	x	n
CC(C)Oc1ccc(Cn2c(=O)sc3ccccc32)cc1	n	n	n	n	-3.28	n
CCCCCCCCCCn1c2c(c(=N)c3c1CCC3)CCC2	n	n	n	n	n	-7
SMILES	PLK1 inh	Rev-RRE block	Plk1 PBD FP	FAK blocker	Pyk2 oligo antag	Cav3 T inh
On1c(-c2ccccc2)nc2ccc(Cl)cc21	n	n	n	n	n	n
Cc1[nH]n(-c2ccccc2)c(=O)c1C(c1cccc([N+](=O)[O-])c1)c1c(C)[nH]n(-c2ccccc2)c1=O	x	x	x	x	n	x
CCN(Cc1ccccc1)C(=O)CCc1nc(-c2ccc(C)cc2)no1	n	n	n	n	n	-7.5
Cn1c(C(O)c2ccccc2)nc(Cl)c1Cl (stereo unspecified)	x	x	x	x	n	n
Cc1ccc(N(CC(=O)N2CCc3ccccc32)C2=NC(=O)CS2)cc1	n	n	n	n	n	-4.3
O=C(c1cnn2c(C(F)(F)F)cc(-c3cccs3)nc12)N1CCN(C(c2ccccc2)c2ccccc2)CC1	n	n	n	n	n	-4.22
Oc1c(C=Nc2cccnc2)sc2ccccc12	n	n	n	n	n	n
O=C(O)C1CC(c2cccc(Br)c2)=NO1 (stereo unspecified)	n	n	n	n	n	n
O=C(CN1C(=O)C2C3C=CC(C3)C2C1=O)Nc1nc(SCc2ccc(Cl)cc2)n[nH]1 (stereo unspecified)	n	n	n	n	n	-8.29
C=CCSc1nnc(-c2c[nH]c3ccccc23)n1CCOC	n	n	n	n	n	n
COCCCN(C(=O)Nc1ccccc1)C(C)c1ccncc1 (stereo unspecified)	n	n	n	n	x	n
CC(C)(C)OC(=O)CNC(=O)c1[nH]cnc1C(=O)N[C@@H](CCCCNC(=O)OC(C)(C)C)C(=O)OC(C)(C)C	x	x	x	x	x	n
CC(=O)/C=C(\C)NCCNc1c(F)c(F)c(CO)c(F)c1F	x	x	x	x	n	n
CN(C)c1ccc(NC(=O)CSc2nc3ccccc3c(=O)n2C2CCCCC2)cc1	n	n	n	n	n	n
CCN(CC)C(=O)CSc1nc2c(sc(=S)n2-c2ccccc2)c(=O)n1Cc1ccco1	n	n	n	n	n	-6.59
Cc1nc(SCC(=O)N2CCc3ccccc32)n[nH]1	n	n	n	n	n	n
COC(=O)c1c(F)c(F)c(NCCO)c(F)c1F	n	n	n	n	n	n
COc1ccc(NC(=O)NCCN2C(=O)C3C4C=CC(C4)C3C2=O)cc1 (stereo unspecified)	n	n	n	n	x	n
O=C(c1cc2nc(-c3cccs3)cc(C(F)(F)Cl)n2n1)N1CCCc2ccccc21	n	n	n	n	n	n
CC(=O)Nc1ccc(S(=O)(=O)N(Cc2ccco2)CC2CCCO2)cc1 (stereo unspecified)	x	x	x	x	n	x
O=C(CSc1nc(-c2ccco2)cc(C(F)(F)F)n1)Nc1ccc2c(c1)CCC2	n	n	n	n	n	n
Clc1ccc(-n2nnc(-c3cccnc3Cl)n2)cc1Cl	x	x	x	x	x	n
Cc1onc(-c2ccccc2Cl)c1C(=O)Nc1ccccc1N1CCOCC1	n	n	n	n	n	n
CCCCOc1ccc(CNC(=S)N/N=C/c2ccc(OC)c(OC)c2)cc1	n	n	n	n	n	n
Fc1ccc(NCc2cccnc2)cc1F	n	41.2	n	n	n	n
CCOC(=O)C(CC)(CC)/C(C)=N/NC(=O)CC#N	n	n	n	n	n	n
CC(=O)NCCC(=O)Nc1ccc(F)cc1C	n	n	n	n	n	x
Cc1nc2cc(C(=O)O)ccc2n1-c1ccccc1	69.1	n	n	n	x	n
O=c1c2ccc(Cl)cc2nc(-c2cccc(C(F)(F)F)c2)n1O	n	n	n	n	n	-5.85
